From ChEMBL document CHEMBL4342526, “Exploration of the Structural Space in 4(3H)-Quinazolinone Antibacterials” (J Med Chem, 2020)
≈ marks a conversion by molar mass, not a printed value.

Tests used:
[1] = system: Staphylococcus aureus; assay: Antibacterial activity against clindamycin/erythromycin/spectinomycin-resistant mec-positive Staphylococcus aureus NRS70 measured after 16 to 20 hrs by microdilution method; assay type: functional
Procedure, shortened: (§1)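 CLSI broth microdilution; two-fold serial compound dilutions in triplicate in cation-adjusted Mueller–Hinton broth with 2% NaCl, inoculum 5 × 10^5 CFU/mL; 37 °C for 16–20 h; MIC = lowest concentration with no visible growth.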

[2] = system: HeLa; assay: Cytotoxicity against human HeLa cells assessed as reduction in cell viability measured after 16 hrs by XTT assay; assay type: cell-based
Procedure, shortened: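 HeLa cells (ATCC CCL-2), run in triplicate. Viability was read by XTT, and IC50 was obtained by nonlinear regression.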

[3] = system: Staphylococcus aureus; assay: Antibacterial activity against Staphylococcus aureus ATCC 29213 measured after 16 to 20 hrs by microdilution method; assay type: functional
Procedure, shortened: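 CLSI broth microdilution: two-fold serial dilutions in triplicate in cation-adjusted Mueller–Hinton broth with 2% NaCl, inoculum 5 × 10^5 CFU/mL, incubated at 37 °C for 16–20 h. MIC is the lowest concentration preventing visible growth.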

[4] = system: Staphylococcus aureus; assay: Antibacterial activity against Staphylococcus aureus ATCC 29213 measured after 16 to 20 hrs in presence of bovine serum albumin by microdilution method; assay type: functional
Procedure, shortened: (§2)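 S. aureus ATCC29213 MIC was run by CLSI microdilution in cation-adjusted Mueller–Hinton broth plus 2% NaCl, with and without 0.5% bovine serum albumin. Compounds were two-fold serially diluted in triplicate, inoculum was 5 × 10^5 CFU/mL, and plates were incubated at 37 °C for 16–20 h. The endpoint was the lowest concentration with no visible growth.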

[5] = system: Staphylococcus aureus; assay: Antibacterial activity against multi-drug resistant mecA-positive Staphylococcus aureus ATCC 27660 measured after 16 to 20 hrs by microdilution method; assay type: functional; procedure, shortened: as §1
[6] = Selectivity index, ratio of IC50 for human HeLa cells to MIC for clindamycin/erythromycin/spectinomycin-resistant mec-positive Staphylococcus aureus NRS70; assay type: toxicity
Procedure, shortened: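 HeLa cytotoxicity by XTT assay in triplicate, IC50 by nonlinear regression; ratio IC50 over broth microdilution MIC against NRS70.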

[7] = Protein binding in human plasma at 10 uM measured after 6 hrs UV-UPLC based rapid equilibrium dialysis method; assay type: ADME, cell-free
Procedure, shortened: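 Rapid equilibrium dialysis: human plasma was cleared by centrifugation and spiked from a 1 mM DMSO stock to a final 10 μM, against 0.1 M PBS pH 7.4. Dialysis ran 6 h at 37 °C with orbital shaking. Buffer (free) and plasma (total) aliquots were mixed with internal standard in acetonitrile and measured by UPLC-UV at 285 nm. B% = (Cp−Cf)/Cp×100.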

[8] = system: Staphylococcus aureus; assay: Antibacterial activity against multi-drug resistant mecA-positive Staphylococcus aureus NRS119 measured after 16 to 20 hrs by microdilution method; assay type: functional; procedure, shortened: as §1
[9] = system: Staphylococcus aureus; assay: Antibacterial activity against multi-drug resistant mec-positive Staphylococcus aureus USA300 measured after 16 to 20 hrs by microdilution method; assay type: functional; procedure, shortened: as §1
[10] = system: Staphylococcus aureus; assay: Selectivity ratio of MIC for Staphylococcus aureus ATCC 29213 in presence of bovine serum albumin to MIC for Staphylococcus aureus ATCC 29213 in absence of bovine serum albumin; assay type: functional; procedure, shortened: as §2

## O=C(O)c1cccc(-n2c(/C=C/c3cc(Cl)cs3)nc3ccccc3c2=O)c1
[1]
  MIC: 2 mg/L (≈ 4.89 µM)
[2]
  IC50: 140 mg/L (≈ 342 µM)
[3]
  MIC: 4 mg/L (≈ 9.78 µM)
[4]
  MIC: 32 mg/L
[5]
  MIC: 2 mg/L (≈ 4.89 µM)
[6]
  selectivity ratio: 70
[7]
  PPB: > 99.9%
[8]
  MIC: 1 mg/L (≈ 2.45 µM)
[9]
  MIC: 4 mg/L (≈ 9.78 µM)

## O=C(O)c1cccc(-n2c(/C=C/c3ccc(Br)s3)nc3ccccc3c2=O)c1
[1]
  MIC: 0.5 mg/L (≈ 1.1 µM)
[2]
  IC50: 190 mg/L (≈ 419 µM)
[3]
  MIC: 0.25 mg/L (≈ 0.551 µM)
[4]
  MIC: 2 mg/L
[5]
  MIC: 0.5 mg/L (≈ 1.1 µM)
[6]
  selectivity ratio: 380
[7]
  PPB: > 99.9%
[8]
  MIC: 4 mg/L (≈ 8.82 µM)
[9]
  MIC: 0.5 mg/L (≈ 1.1 µM)

## N#Cc1ccc(/C=C/c2nc3ccccc3c(=O)n2-c2cccc(CNC(=O)C(F)(F)F)c2)cc1
[1]
  MIC: 64 mg/L (≈ 135 µM)
[2]
  IC50: 150 mg/L (≈ 316 µM)
[3]
  MIC: 0.5 mg/L (≈ 1.05 µM)
[4]
  MIC: 8 mg/L
[5]
  MIC: 64 mg/L (≈ 135 µM)
[6]
  selectivity ratio: 2
[7]
  PPB: > 99.9%
[9]
  MIC: 4 mg/L (≈ 8.43 µM)

## C#Cc1ccc(/C=C/c2nc3ccccc3c(=O)n2-c2cccc(C(=O)O)c2)cc1
[2]
  IC50: > 128 mg/L
[3]
  MIC: 0.03 mg/L (≈ 0.0764 µM)
[4]
  MIC: 0.25 mg/L
[5]
  MIC: 0.125 mg/L (≈ 0.319 µM)
[6]
  selectivity ratio: > 256
[8]
  MIC: 0.125 mg/L (≈ 0.319 µM)
[9]
  MIC: 0.03 mg/L (≈ 0.0764 µM)

## O=C(O)c1cccc(-n2c(/C=C/c3ccc(I)cc3)nc3ccccc3c2=O)c1
[1]
  MIC: 0.5 mg/L (≈ 1.01 µM)
[2]
  IC50: 100 mg/L (≈ 202 µM)
[3]
  MIC: 0.5 mg/L (≈ 1.01 µM)
[4]
  MIC: 16 mg/L
[5]
  MIC: 0.5 mg/L (≈ 1.01 µM)
[6]
  selectivity ratio: 200
[7]
  PPB: > 99.9%
[8]
  MIC: 2 mg/L (≈ 4.05 µM)
[9]
  MIC: 0.25 mg/L (≈ 0.506 µM)

## N#Cc1ccc(/C=C/c2nc3ccccc3c(=O)n2-c2cc(C(=O)O)ccc2Cl)cc1
[1]
  MIC: 2 mg/L (≈ 4.67 µM)
[2]
  IC50: > 128 mg/L
[3]
  MIC: 2 mg/L (≈ 4.67 µM)
[4]
  MIC: 16 mg/L
[5]
  MIC: 2 mg/L (≈ 4.67 µM)
[6]
  selectivity ratio: > 64
[7]
  PPB: > 99.9%
[8]
  MIC: 2 mg/L (≈ 4.67 µM)
[9]
  MIC: 1 mg/L (≈ 2.34 µM)

## O=C(O)c1cccc(-n2c(SCc3ccccc3)nc3ccccc3c2=O)c1
[1]
  MIC: 0.5 mg/L (≈ 1.29 µM)
[2]
  IC50: > 64 mg/L
[3]
  MIC: 0.25 mg/L (≈ 0.644 µM)
[4]
  MIC: 4 mg/L
[6]
  selectivity ratio: > 128
[7]
  PPB: > 99.9%
[8]
  MIC: 1 mg/L (≈ 2.57 µM)
[9]
  MIC: 1 mg/L (≈ 2.57 µM)

## CC(=O)NS(=O)(=O)c1cccc(-n2c(/C=C/c3ccc(C#N)cc3)nc3ccccc3c2=O)c1
[2]
  IC50: 200 mg/L (≈ 425 µM)
[3]
  MIC: 4 mg/L (≈ 8.5 µM)
[6]
  selectivity ratio: 50
[7]
  PPB: 99.2%
[8]
  MIC: 2 mg/L (≈ 4.25 µM)

## N#Cc1ccc(/C=C/c2nc3ccccc3c(=O)n2-c2cc(C(=O)O)ccc2O)cc1
[3]
  MIC: > 128 mg/L

## N#Cc1ccc(/C=C/c2nc3ccccc3c(=O)n2-c2cc(C(=O)O)ccn2)cc1
[3]
  MIC: > 128 mg/L

## COC(=O)c1cccc(-n2c(NCc3ccc(F)cc3)nc3ccccc3c2=O)c1
[3]
  MIC: > 128 mg/L

## N#Cc1ccc(/C=C/c2nc3ccccc3c(=O)n2-c2cccc(N=[N+]=[N-])c2)cc1
[3]
  MIC: 16 mg/L (≈ 41 µM)

## N#Cc1ccc(COc2nc3ccccc3c(=O)n2-c2cccc(C(=O)O)c2)cc1
[3]
  MIC: > 128 mg/L

## N#Cc1ccc(/C=C/c2nc3ccccc3c(=O)n2-c2cccc(C(=O)O)c2)s1
[1]
  MIC: 4 mg/L (≈ 10 µM)
[2]
  IC50: 110 mg/L (≈ 275 µM)
[3]
  MIC: 4 mg/L (≈ 10 µM)
[4]
  MIC: 32 mg/L
[5]
  MIC: 4 mg/L (≈ 10 µM)
[6]
  selectivity ratio: 28
[7]
  PPB: 99.2%
[8]
  MIC: 4 mg/L (≈ 10 µM)
[9]
  MIC: 4 mg/L (≈ 10 µM)

## CS(=O)(=O)Nc1cccc(-n2c(/C=C/c3ccc(C#N)cc3)nc3ccccc3c2=O)c1
[3]
  MIC: 0.015 mg/L (≈ 0.0339 µM)

## N#Cc1ccc(/C=C/c2nc3ccccc3c(=O)n2-c2cccc(NC(=O)C(F)(F)F)c2)cc1
[1]
  MIC: 0.06 mg/L (≈ 0.13 µM)
[2]
  IC50: > 128 mg/L
[3]
  MIC: 2 mg/L (≈ 4.34 µM)
[4]
  MIC: 32 mg/L
[5]
  MIC: 0.06 mg/L (≈ 0.13 µM)
[6]
  selectivity ratio: > 2130
[7]
  PPB: > 99.9%
[8]
  MIC: 1 mg/L (≈ 2.17 µM)
[9]
  MIC: 0.06 mg/L (≈ 0.13 µM)

## N#Cc1ccc(CNc2nc3ccccc3c(=O)n2-c2cccc(C(=O)O)c2)cc1
[3]
  MIC: > 128 mg/L

## CC(C(=O)O)n1c(/C=C/c2ccc(C#N)cc2)nc2ccccc2c1=O (centres undefined)
[3]
  MIC: 128 mg/L (≈ 371 µM)

## Nc1cccc(-n2c(N3CCN(c4ccc(Cl)cc4)CC3)nc3ccccc3c2=O)c1
[3]
  MIC: > 128 mg/L

## O=C(O)c1cccc(-n2c(/C=C/c3ccc(Cl)s3)nc3ccccc3c2=O)c1
[1]
  MIC: 0.5 mg/L (≈ 1.22 µM)
[2]
  IC50: 180 mg/L (≈ 440 µM)
[3]
  MIC: 0.5 mg/L (≈ 1.22 µM)
[4]
  MIC: 4 mg/L
[5]
  MIC: 0.5 mg/L (≈ 1.22 µM)
[6]
  selectivity ratio: 360
[7]
  PPB: 99.3%
[9]
  MIC: 1 mg/L (≈ 2.45 µM)

## Cc1ccc(C(=O)O)cc1-n1c(/C=C/c2ccc(C#N)cc2)nc2ccccc2c1=O
[1]
  MIC: 4 mg/L (≈ 9.82 µM)
[2]
  IC50: 60 mg/L (≈ 147 µM)
[3]
  MIC: 2 mg/L (≈ 4.91 µM)
[4]
  MIC: 16 mg/L
[5]
  MIC: 4 mg/L (≈ 9.82 µM)
[6]
  selectivity ratio: 15
[7]
  PPB: > 99.9%
[8]
  MIC: 4 mg/L (≈ 9.82 µM)
[9]
  MIC: 1 mg/L (≈ 2.45 µM)

## N#Cc1ccc(/C=C/c2nc3ccccc3c(=O)n2-c2ccccc2C(=O)O)cc1
[3]
  MIC: 32 mg/L (≈ 81.3 µM)

## CS(=O)(=O)Nc1cccc(-n2c(NCc3ccc(C#N)cc3)nc3ccccc3c2=O)c1
[1]
  MIC: 0.25 mg/L (≈ 0.561 µM)
[2]
  IC50: 62 mg/L (≈ 139 µM)
[3]
  MIC: 0.125 mg/L (≈ 0.281 µM)
[4]
  MIC: 1 mg/L
[5]
  MIC: 0.125 mg/L (≈ 0.281 µM)
[6]
  selectivity ratio: 248
[7]
  PPB: > 99.9%
[8]
  MIC: 0.25 mg/L (≈ 0.561 µM)
[9]
  MIC: 0.25 mg/L (≈ 0.561 µM)

## COC(=O)c1cccc(-n2c(NCc3ccc(C#N)cc3)nc3ccccc3c2=O)c1
[3]
  MIC: 16 mg/L (≈ 39 µM)

## N#Cc1ccc(/C=C/c2nc3ccccc3c(=O)n2-c2cccc(CN3C(=O)c4ccccc4C3=O)c2)cc1
[3]
  MIC: > 128 mg/L

## N#Cc1ccc(CNc2nc3ccccc3c(=O)n2-c2cccc([N+](=O)[O-])c2)cc1
[3]
  MIC: > 128 mg/L

## N#Cc1ccc(/C=C/c2nc3ccccc3c(=O)n2-c2cccc(C#N)c2)cc1
[3]
  MIC: > 128 mg/L

## O=C(O)c1cccc(-n2c(/C=C/c3nccs3)nc3ccccc3c2=O)c1
[3]
  MIC: > 128 mg/L

## COC(=O)c1cccc(-n2c(/C=C/c3ccc(C#N)cc3)nc3ccccc3c2=O)n1
[3]
  MIC: > 128 mg/L

## N#Cc1ccc(/C=C/c2nc3ccccc3c(=O)n2-c2ccc(F)c(C(=O)O)c2)cc1
[3]
  MIC: 16 mg/L (≈ 38.9 µM)

## N#Cc1ccc(/C=C/c2nc3ccccc3c(=O)n2-c2ccc3[nH]c(=S)[nH]c3c2)cc1
[3]
  MIC: > 128 mg/L

## N#Cc1ccc(/C=C/c2nc3ccccc3c(=O)n2-c2cccc(CN)c2)cc1
[3]
  MIC: 32 mg/L (≈ 84.6 µM)

## O=C(O)c1cccc(-n2c(/C=C/c3cc[n+]([O-])cc3)nc3ccccc3c2=O)c1
[3]
  MIC: > 128 mg/L

## COC(=O)c1cccc(-n2c(/C=C/c3ccc(C#N)cc3)nc3ccccc3c2=O)c1O
[3]
  MIC: > 128 mg/L

## N#Cc1ccc(/C=C/c2nc3ccccc3c(=O)n2-c2ccccc2[N+](=O)[O-])cc1
[3]
  MIC: > 128 mg/L

## N#Cc1ccc(/C=C/c2nc3ccccc3c(=O)n2-c2cccc(C(=O)O)c2)cn1
[3]
  MIC: 64 mg/L (≈ 162 µM)

## N#Cc1ccc(CSc2nc3ccccc3c(=O)n2-c2cccc(C(=O)O)c2)cc1
[10]
  selectivity ratio: <=4
[2]
  IC50: 78 mg/L (≈ 189 µM)
[3]
  MIC: 2 mg/L (≈ 4.84 µM)
[4]
  MIC: 8 mg/L
[6]
  selectivity ratio: 39
[7]
  PPB: > 99.9%

## O=C(O)c1cccc(-n2c(/C=C/c3cccnc3F)nc3ccccc3c2=O)c1
[3]
  MIC: > 128 mg/L

## O=C(O)c1cccc(-n2c(/C=C/c3ccncc3)nc3ccccc3c2=O)c1
[3]
  MIC: 64 mg/L (≈ 173 µM)
